As usually defined, the MIC is the smallest concentration in the dilution series that meets the test's criterion for growth inhibition. Low values mean greater potency, high ones weaker potency.

For the first assay, the system named is Taenia crassiceps. Kind of assay: Minimum inhibitory concentration to prevent all movement of cysts and evaginated scoleces of in vitro Taenia crassiceps screen after 48 h. It is filed as functional. In short, it runs like this:
(§1)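 Taenia crassiceps cysts taken from mice, pepsin-treated (0.05% in HCl, pH 2.0, 5 min, 37 °C) and washed three times in Hank's balanced salt solution. Compound added as a methylcellulose suspension (final 10 μg/mL) in CMRL 1066-based medium with fetal calf serum, glucose, taurocholate, yeast extract, HEPES and antibiotics, at 37 °C. Invaginated and evaginated cysts scored at 24 and 48 h. Actives titrated for MIC.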
`O=C(c1cccnc1)N1CC(=O)N2CCCc3ccccc3C2C1` (stereo unspecified) gave an MIC of over 10 µg/mL. `O=C(C1CCCCC1)N1CC(=S)N2CCCc3ccccc3C2C1` (stereo unspecified) returned an MIC of over 10 µg/mL. On to `Nc1cccc(C(=O)N2CC(=O)N3CCCc4ccccc4C3C2)c1` (stereo unspecified), for which the MIC was over 10 µg/mL.

For the compound `CCCCCC(=O)N1CC(=O)N2CCCc3ccccc3C2C1` (stereo unspecified), the minimal inhibitory concentration (MIC) was over 10 µg/mL.

`O=C(c1ccc([N+](=O)[O-])cc1)N1CC(=O)N2CCCc3ccccc3C2C1` (stereo unspecified): the minimal inhibitory concentration (MIC) was over 10 µg/mL. For `O=C(c1ccc(O)cc1)N1CC(=O)N2CCCc3ccccc3C2C1` (stereo unspecified), the minimal inhibitory concentration (MIC) is over 10 µg/mL. On the same count and under the same terms, for `O=C(C1CCC1)N1CC(=O)N2CCCc3ccccc3C2C1` (stereo unspecified) the value was over 10 µg/mL; for `O=C(c1cccc([N+](=O)[O-])c1)N1CC(=O)N2CCCc3ccccc3C2C1` (stereo unspecified), at most 10 µg/mL. As to `O=C(C1CCCCC1)N1CC(=O)N2CCc3ccccc3C2C1` (stereo unspecified) [PRAZIQUANTEL], the MIC was at most 0.1 µg/mL. Same read-out and setting: for `O=C(c1ccc(F)cc1)N1CC(=O)N2CCCc3ccccc3C2C1` (stereo unspecified) the value was over 10 µg/mL. In turn, `O=C(C1CCCCC1)N1CC(=O)N2CCSc3ccccc3C2C1` (stereo unspecified) came in with an MIC of over 10 µg/mL.

In the case of `Cl.O=C(C1CCCCC1)N1CCN2CCCc3ccccc3C2C1` (stereo unspecified), the minimum inhibitory concentration (MIC) is over 10 µg/mL. The compound `CC(=O)N1CC(=O)N2CCCc3ccccc3C2C1` (stereo unspecified) came in with an MIC of over 10 µg/mL.

`O=C(c1ccc(Cl)cc1)N1CC(=O)N2CCCc3ccccc3C2C1` (stereo unspecified) came in with an MIC of over 10 µg/mL.

As to `COc1cc2c(cc1OC)C1CN(C(=O)C3CCCCC3)CC(=O)N1CCC2` (stereo unspecified), the minimal inhibitory concentration (MIC) is over 10 µg/mL.

In the case of `Cc1ccccc1C(=O)N1CC(=O)N2CCCc3ccccc3C2C1` (stereo unspecified), the MIC was over 10 µg/mL. Regarding `Cc1cccc(C(=O)N2CC(=O)N3CCCc4ccccc4C3C2)c1` (stereo unspecified), the MIC is over 10 µg/mL.

The compound `CN(C)c1ccc(C(=O)N2CC(=O)N3CCCc4ccccc4C3C2)cc1` (stereo unspecified) displayed an MIC of over 10 µg/mL.

`CC(C)C(=O)N1CC(=O)N2CCCc3ccccc3C2C1` (stereo unspecified) displayed an MIC of over 10 µg/mL. For the compound `O=C(c1cccc(Cl)c1)N1CC(=O)N2CCCc3ccccc3C2C1` (stereo unspecified), the MIC is over 10 µg/mL. With `Cc1ccc(C(=O)N2CC(=O)N3CCCc4ccccc4C3C2)cc1` (stereo unspecified), the minimum inhibitory concentration (MIC) is at most 10 µg/mL. `O=C(C1CCOCC1)N1CC(=O)N2CCCc3ccccc3C2C1` (stereo unspecified) yielded an MIC of over 10 µg/mL. In turn, `COc1ccc(C(=O)N2CC(=O)N3CCCc4ccccc4C3C2)cc1` (stereo unspecified) came in with an MIC of over 10 µg/mL. Turning to `O=C(C1CCCCCC1)N1CC(=O)N2CCCc3ccccc3C2C1` (stereo unspecified), the minimum inhibitory concentration (MIC) was over 10 µg/mL. On the same count and under the same terms, next, `O=C(C1CCCCC1)N1CC(=O)N2CCCc3ccccc3C2C1` (stereo unspecified) [EPSIPRANTEL]: at most 0.1 µg/mL.

The next assay concerns Taenia crassiceps. The assay is described as follows: 1 Minimum inhibitory concentration to prevent all movement of cysts and evaginated scoleces of in vitro Taenia crassiceps screen after 48 h. It is filed as functional. Put shortly:
as §1
As to `O=C(C1CCCCC1)N1CC(=O)N2CCCc3ccccc3C2C1` (single isomer, unassigned; (-)) [EPSIPRANTEL], the MIC was under 0.1 µg/mL.
